# Results from ChEMBL document CHEMBL5058577, “EUbOPEN Chemogenomics Library 2 (Multiplex)” (2022).
# Tested on: Fibroblast
# Assay: Multiplex assay against human fibroblast
# Assay type: toxicity, cell-based
# Summary of the method: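 Cells stained live at seeding with Hoechst33342, BioTracker Green Microtubule Cytoskeleton Dye, MitoTracker Red and Annexin V Alexa Fluor 680 were imaged on a CQ1 microscope at 37°C and 5% CO2 after compound addition. Their classification by CellPathfinder machine-learning gating ran from Hoechst high-intensity objects versus normal cells, to healthy, pyknosed or fragmented nuclei among normal cells, to mitotic or apoptotic among pyknosed cells. Tubulin, mitochondrial-mass and membrane-permeability phenotypes are per cents of healthy-nucleus cells.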
# [1] = 12 h, 1 µM, compound concentration 1 uM, replicate 1
# [2] = 12 h, 1 µM, compound concentration 1 uM, replicate 2
# [3] = 12 h, 10 µM, compound concentration 10 uM, replicate 1
# [4] = 12 h, 10 µM, compound concentration 10 uM, replicate 2
# [5] = 24 h, 1 µM, compound concentration 1 uM, replicate 1
# [6] = 24 h, 1 µM, compound concentration 1 uM, replicate 2
# [7] = 24 h, 10 µM, compound concentration 10 uM, replicate 1
# [8] = 24 h, 10 µM, compound concentration 10 uM, replicate 2
# [9] = 48 h, 1 µM, compound concentration 1 uM, replicate 1
# [10] = 48 h, 1 µM, compound concentration 1 uM, replicate 2
# [11] = 48 h, 10 µM, compound concentration 10 uM, replicate 1
# [12] = 48 h, 10 µM, compound concentration 10 uM, replicate 2
structure (smiles),measurement,setting,value
CCCOc1ccc2[nH]cc(C3=CCNCC3)c2n1.Cl,Population Apoptotic (%),[1],42%
same,Population Fragmented Nuclei (%),[1],13%
same,Population Healthy Nuclei (%),[1],71%
same,Population Hoechst High Intensity Objects (%),[1],2%
same,Population Membrane Permeable-Phenotype (%),[1],0%
same,Population Mitochondria Different-Phenotype (%),[1],6%
same,Population Mitotic Cells (%),[1],57%
same,Population Normal (%),[1],97%
same,Population Pyknosed Nuclei (%),[1],15%
same,Population Tubulin-Different-Phenotype (%),[1],27%
same,Total Cell Count,[1],143
same,Population Apoptotic (%),[2],48%
same,Population Fragmented Nuclei (%),[2],25%
same,Population Healthy Nuclei (%),[2],52%
same,Population Hoechst High Intensity Objects (%),[2],0%
same,Population Membrane Permeable-Phenotype (%),[2],8%
same,Population Mitochondria Different-Phenotype (%),[2],2%
same,Population Mitotic Cells (%),[2],51%
same,Population Normal (%),[2],99%
same,Population Pyknosed Nuclei (%),[2],21%
same,Population Tubulin-Different-Phenotype (%),[2],47%
same,Total Cell Count,[2],137
same,Population Apoptotic (%),[3],70%
same,Population Fragmented Nuclei (%),[3],16%
same,Population Healthy Nuclei (%),[3],70%
same,Population Hoechst High Intensity Objects (%),[3],4%
same,Population Membrane Permeable-Phenotype (%),[3],0%
same,Population Mitochondria Different-Phenotype (%),[3],12%
same,Population Mitotic Cells (%),[3],29%
same,Population Normal (%),[3],95%
same,Population Pyknosed Nuclei (%),[3],13%
same,Population Tubulin-Different-Phenotype (%),[3],41%
same,Total Cell Count,[3],133
same,Population Apoptotic (%),[4],40%
same,Population Fragmented Nuclei (%),[4],31%
same,Population Healthy Nuclei (%),[4],48%
same,Population Hoechst High Intensity Objects (%),[4],2%
same,Population Membrane Permeable-Phenotype (%),[4],1%
same,Population Mitochondria Different-Phenotype (%),[4],10%
same,Population Mitotic Cells (%),[4],60%
same,Population Normal (%),[4],97%
same,Population Pyknosed Nuclei (%),[4],20%
same,Population Tubulin-Different-Phenotype (%),[4],59%
same,Total Cell Count,[4],125
same,Population Apoptotic (%),[5],57%
same,Population Fragmented Nuclei (%),[5],14%
same,Population Healthy Nuclei (%),[5],76%
same,Population Hoechst High Intensity Objects (%),[5],2%
same,Population Membrane Permeable-Phenotype (%),[5],0%
same,Population Mitochondria Different-Phenotype (%),[5],6%
same,Population Mitotic Cells (%),[5],42%
same,Population Normal (%),[5],97%
same,Population Pyknosed Nuclei (%),[5],9%
same,Population Tubulin-Different-Phenotype (%),[5],20%
same,Total Cell Count,[5],155
same,Population Apoptotic (%),[6],38%
same,Population Fragmented Nuclei (%),[6],28%
same,Population Healthy Nuclei (%),[6],52%
same,Population Hoechst High Intensity Objects (%),[6],0%
same,Population Membrane Permeable-Phenotype (%),[6],5%
same,Population Mitochondria Different-Phenotype (%),[6],5%
same,Population Mitotic Cells (%),[6],61%
same,Population Normal (%),[6],100%
same,Population Pyknosed Nuclei (%),[6],18%
same,Population Tubulin-Different-Phenotype (%),[6],40%
same,Total Cell Count,[6],140
same,Population Apoptotic (%),[7],61%
same,Population Fragmented Nuclei (%),[7],23%
same,Population Healthy Nuclei (%),[7],64%
same,Population Hoechst High Intensity Objects (%),[7],1%
same,Population Membrane Permeable-Phenotype (%),[7],0%
same,Population Mitochondria Different-Phenotype (%),[7],12%
same,Population Mitotic Cells (%),[7],38%
same,Population Normal (%),[7],98%
same,Population Pyknosed Nuclei (%),[7],11%
same,Population Tubulin-Different-Phenotype (%),[7],36%
same,Total Cell Count,[7],159
same,Population Apoptotic (%),[8],50%
same,Population Fragmented Nuclei (%),[8],20%
same,Population Healthy Nuclei (%),[8],68%
same,Population Hoechst High Intensity Objects (%),[8],2%
same,Population Membrane Permeable-Phenotype (%),[8],4%
same,Population Mitochondria Different-Phenotype (%),[8],8%
same,Population Mitotic Cells (%),[8],50%
same,Population Normal (%),[8],97%
same,Population Tubulin-Different-Phenotype (%),[8],61%
same,Total Cell Count,[8],107
same,Population Apoptotic (%),[9],69%
same,Population Fragmented Nuclei (%),[9],17%
same,Population Healthy Nuclei (%),[9],74%
same,Population Hoechst High Intensity Objects (%),[9],2%
same,Population Membrane Permeable-Phenotype (%),[9],0%
same,Population Mitochondria Different-Phenotype (%),[9],5%
same,Population Mitotic Cells (%),[9],30%
same,Population Normal (%),[9],97%
same,Population Pyknosed Nuclei (%),[9],8%
same,Population Tubulin-Different-Phenotype (%),[9],23%
same,Total Cell Count,[9],162
same,Population Apoptotic (%),[10],64%
same,Population Fragmented Nuclei (%),[10],36%
same,Population Healthy Nuclei (%),[10],53%
same,Population Hoechst High Intensity Objects (%),[10],4%
same,Population Membrane Permeable-Phenotype (%),[10],5%
same,Population Mitochondria Different-Phenotype (%),[10],2%
same,Population Mitotic Cells (%),[10],35%
same,Population Normal (%),[10],95%
same,Population Pyknosed Nuclei (%),[10],9%
same,Population Tubulin-Different-Phenotype (%),[10],40%
same,Total Cell Count,[10],147
same,Population Apoptotic (%),[11],73%
same,Population Fragmented Nuclei (%),[11],21%
same,Population Healthy Nuclei (%),[11],65%
same,Population Hoechst High Intensity Objects (%),[11],2%
same,Population Membrane Permeable-Phenotype (%),[11],0%
same,Population Mitochondria Different-Phenotype (%),[11],9%
same,Population Mitotic Cells (%),[11],26%
same,Population Normal (%),[11],97%
same,Population Pyknosed Nuclei (%),[11],13%
same,Population Tubulin-Different-Phenotype (%),[11],45%
same,Total Cell Count,[11],150
same,Population Apoptotic (%),[12],60%
same,Population Fragmented Nuclei (%),[12],32%
same,Population Healthy Nuclei (%),[12],62%
same,Population Hoechst High Intensity Objects (%),[12],5%
same,Population Membrane Permeable-Phenotype (%),[12],4%
same,Population Mitochondria Different-Phenotype (%),[12],13%
same,Population Mitotic Cells (%),[12],40%
same,Population Normal (%),[12],94%
same,Population Pyknosed Nuclei (%),[12],4%
same,Population Tubulin-Different-Phenotype (%),[12],44%
same,Total Cell Count,[12],116
